Published values gathered from unrelated publications.
Lines come from different studies, so protocols differ.
Cell line: PC-3
Effect on: cell growth or viability
Technique: MTT

Cc1nc(Nc2ccc3c(c2)/C(=C/c2ccccc2C)C(=O)N3)c2ccccc2n1  IC50: 26.7 µM
CCCOc1nc(-c2cccc(O)c2)cc(-c2cc3ccccc3nc2N2CCOCC2)c1C#N  IC50 (72 h): 0.155 µM
COc1ccc(-c2cc(-c3ccc(C)cc3)nc3c2c(=O)n(C)c(=O)n3C)cc1OC  IC50 (48 h): 38.9 µM
Cc1nc(Nc2ccc3c(c2)CC(=O)N3)c2ccccc2n1  IC50: 20.6 µM
Nc1n[nH]c2nc(-c3cccc(O)c3)cc(-c3cc4ccccc4nc3N3CCOCC3)c12  IC50 (72 h): 0.0564 µM
Cc1ccc(-c2cc(-c3c(Cl)cccc3Cl)c3c(=O)n(C)c(=O)n(C)c3n2)cc1  IC50 (48 h): 9.89 µM
Cc1nc(N(C)c2ccc3c(c2)/C(=C/c2ccccc2Cl)C(=O)N3C)c2ccccc2n1  IC50: 23.7 µM
COc1ccc(-c2cc(-c3cc(OC)ccc3OC)c3c(=O)[nH]c(=O)[nH]c3n2)cc1  IC50 (48 h): 19.1 µM
[NH2][Pt]([NH2])([Cl])[Cl]  IC50: 8.3 µM
COc1cccc2c1C(=O)c1c(O)c3c(c(O)c1C2=O)C[C@@](O)(C(=O)CO)C[C@@H]3O[C@H]1C[C@H](N)[C@H](O)[C@H](C)O1  IC50 (72 h): 0.61 µM
CCOc1nc(-c2cccc(O)c2)cc(-c2cc3ccccc3nc2N2CCOCC2)c1C#N  IC50 (72 h): 0.118 µM
COc1cc2ncnc(N(C)c3ccc4c(c3)/C(=C/c3cccc(Cl)c3)C(=O)N4C)c2cc1OC  IC50: 5.5 µM
CCOc1nc(-c2cccc(O)c2)cc(-c2cc3cc(Cl)ccc3nc2N2CCOCC2)c1C#N  IC50 (72 h): 0.174 µM
Cc1ccc(-c2cc(-c3c(Cl)cccc3Cl)c3c(=O)[nH]c(=O)[nH]c3n2)cc1  IC50 (48 h): 48.9 µM
